Data reported in ChEMBL document CHEMBL1777695, “Design and synthesis of pironetin analogues with simplified structure and study of their interactions with microtubules” (Eur J Med Chem, 2011).
pIC50: −log10 of the molar value. Activity calls are given as the source filed them. The calls are words filed in the database; no cut-off is given here.

Assays:
[1] = Inhibition of tubulin assembly assessed as concentration of tubulin required to produce assembly at 25 uM after 30 mins
Procedure, shortened: (§1)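 Purified tubulin (20 µM) incubated 30 min at 37 °C in GAB (3.4 M glycerol, 10 mM sodium phosphate, 1 mM EGTA, 1 mM GTP, pH 6.5) with 25 µM pironetin or docetaxel, 100 µM analogue, or DMSO vehicle. Critical concentration for assembly determined. Mean of five measurements ± SE.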

[2] = test system: A549; assay: Cell cycle arrest in human A549 cells assessed as minimum concentration required to induce accumulation at G2/M phase after 20 hrs by propidium iodide staining-based flow cytometry; format: functional
Procedure, shortened: (§2)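 A549 cells (RPMI 1640, 10% FCS, glutamine, antibiotics) exposed 20 h to ligand or vehicle. Cells fixed, RNase-treated and stained with propidium iodide. DNA content read by flow cytometry. The lowest concentration giving maximal G2/M arrest is reported.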

[3] = test system: A2780; assay: Resistance index, ratio of IC50 for human compound-resistant A2780AD cells to IC50 for human compound-sensitive A2780 cells
[4] = test system: A549; assay: Induction of abberant mitosis in human A549 cells assessed as metaphase mitotic cells with DNA forming a ring surrounding mono-aster of microtubule at 200 uM after 4 hrs relative to control; format: functional, cell-based
Procedure, shortened: (§3)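 A549 cells grown overnight on coverslips, then treated 4 h with ligand (50 nM or 200 µM) or DMSO vehicle. Cells permeabilized with Triton X-100 and fixed in 3.7% formaldehyde. Microtubules stained with DM1A anti-α-tubulin antibody and DNA with Hoechst 33342. Spindle and microtubule morphology examined by epifluorescence microscopy.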

[5] = test system: A2780; assay: Cytotoxicity against compound-sensitive human A2780 cells after 24 hrs by MTT assay; format: functional, cell-based; details: A2780, 24 h
Procedure, shortened: (§4)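 MTT proliferation assay in ovarian carcinoma A2780 and P-glycoprotein-overexpressing A2780AD cells, grown in RPMI 1640 with 10% FCS, glutamine, antibiotics and 0.25 units/mL bovine insulin. IC50 (50% inhibition of proliferation) is the mean ± standard error of two independent experiments in duplicate. Relative resistance is IC50 in A2780AD divided by IC50 in A2780.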

[6] = Displacement of pironetin from tubulin in cell-free system assessed as bound pironetin concentration at 200 uM after 15 mins by HPLC method
Procedure, shortened: (§5)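 Tubulin (25 µM in GAB: 3.4 M glycerol, 10 mM sodium phosphate, 1 mM EGTA, 1 mM GTP, pH 6.5) preincubated 15 min at 37 °C with 200 µM analogue or DMSO. 30 µM pironetin then added for a further 15 min. Docetaxel (10 µM) added as internal standard. Unreacted pironetin extracted three times with CH2Cl2 and quantified by reverse-phase HPLC, UV at 230 nm. Mean of three measurements ± SE.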

[7] = test system: A549; assay: Induction of abberant mitosis in human A549 cells assessed as metaphase mitotic cells with type III mitotic spindles at 200 uM after 4 hrs relative to control; format: functional, cell-based; procedure, shortened: as §3
[8] = Cytotoxicity against compound-resistant human A2780AD cells after 24 hrs by MTT assay; format: functional, cell-based; details: A2780 ADR; procedure, shortened: as §4
[9] = Displacement of pironetin from tubulin in cell-free system assessed as unbound pironetin concentration at 200 uM after 15 mins by HPLC method; procedure, shortened: as §5
[10] = Inhibition of tubulin assembly assessed as concentration of tubulin required to produce assembly at 100 uM after 30 mins; procedure, shortened: as §1
[11] = test system: A549; assay: Induction of microtubule cytoskeleton depolymerization in human A549 cells at 200 uM after 4 hrs by immunofluorescence assay; format: cell-based
[12] = test system: A549; assay: Induction of apoptosis in human A549 cells after 20 hrs; format: functional, cell-based
[13] = test system: A549; assay: Induction of abberant mitosis in human A549 cells assessed as metaphase mitotic cells with type III mitotic spindles at 50 nM after 4 hrs relative to control; format: functional, cell-based; procedure, shortened: as §3
[14] = test system: A549; assay: Cell cycle arrest in human A549 cells assessed accumulation at G2/M phase at 50 nM after 20 hrs by propidium iodide staining-based flow cytometry; format: functional; procedure, shortened: as §2
[15] = Binding affinity to tubulin after 15 min; procedure, shortened: as §5
[16] = test system: A549; assay: Induction of microtubule cytoskeleton depolymerization in human A549 cells at 50 nM after 4 hrs by immunofluorescence assay; format: cell-based; procedure, shortened: as §3
[17] = test system: A549; assay: Induction of abberant mitosis in human A549 cells assessed as metaphase mitotic cells with DNA forming a ring surrounding mono-aster of microtubule at 50 nM after 4 hrs relative to control; format: functional, cell-based; procedure, shortened: as §3

| Activity [1] [µM] | Activity [6] [µM] | Activity [9] [µM] | Activity [10] [µM] | Activity [15] [µM] | Compound | Activity [2] [µM] | Ratio IC50 [3] | Activity [4] | pIC50 [5] | Activity [7] | pIC50 [8] | Activity [11] | Activity [12] | Activity [13] | Activity [14] | Activity [16] | Activity [17] |
| --- | --- | --- | --- | --- | --- | --- | --- | --- | --- | --- | --- | --- | --- | --- | --- | --- | --- |
| 0.4 | – | – | – | – | CC(=O)O[C@@]12CO[C@@H]1C[C@H](O)[C@@]1(C)C(=O)[C@H](O)C3=C(C)[C@@H](OC(=O)[C@H](O)[C@@H](NC(=O)OC(C)(C)C)c4ccccc4)C[C@@](O)([C@@H](OC(=O)c4ccccc4)[C@H]21)C3(C)C | – | – | – | – | – | – | – | – | – | – | – | – |
| – | 10 | 15 | 3.75 | – | CCCCC[C@@H](CCC[C@@H]1CC=CC(=O)O1)OC | 50 | 0.77 | – | 4.83 | – | 4.94 | – | inactive | – | – | – | – |
| – | – | – | 3.44 | – | CCCCC[C@H](C[C@@H](O)C[C@H]1CC=CC(=O)O1)OC | 100 | 0.62 | – | 4.54 | – | 4.74 | – | inactive | – | – | – | – |
| – | 4 | 10 | – | – | CCCCC[C@@H](C[C@H](O)C[C@@H]1CC=CC(=O)O1)OC | 100 | 0.74 | – | 4.45 | – | 4.58 | – | inactive | – | – | – | – |
| – | 10 | 15 | 3.85 | – | CCCCC[C@H](CCC[C@H]1CC=CC(=O)O1)OC | 50 | 0.7 | Active | 4.77 | Active | 4.91 | Active | – | – | – | – | – |
| > 15 | – | – | – | 23.4 | C/C=C/C[C@H](C)[C@@H](OC)[C@@H](C)[C@H](O)C[C@H]1OC(=O)C=C[C@H]1CC [PIRONETIN] | – | 1 | – | 8.54 | – | 8.52 | – | inactive | Active | Active | Active | Active |
| – | 4 | 10 | – | – | CCCCC[C@H](C[C@H](O)C[C@@H]1CC=CC(=O)O1)OC | 100 | 1.3 | – | 4.64 | – | 4.52 | – | inactive | – | – | – | – |

Second part, the molecule before the results:

| Compound | Activity [1] [µM] | Activity [6] [µM] | Activity [9] [µM] | Activity [10] [µM] | Activity [15] [µM] | Activity [2] [µM] | Ratio IC50 [3] | Activity [4] | pIC50 [5] | Activity [7] | pIC50 [8] | Activity [11] | Activity [12] | Activity [13] | Activity [14] | Activity [16] | Activity [17] |
| --- | --- | --- | --- | --- | --- | --- | --- | --- | --- | --- | --- | --- | --- | --- | --- | --- | --- |
| CCCCC[C@H](CCC[C@@H]1CC=CC(=O)O1)OC | – | 10 | 15 | 3.79 | – | 50 | 1.42 | Active | 4.84 | Active | 4.69 | Active | – | – | – | – | – |
| CCCCC[C@@H](C[C@@H](O)C[C@@H]1CC=CC(=O)O1)OC | – | – | – | – | – | 200 | 0.93 | Active | 4.31 | Active | 4.33 | Active | inactive | – | – | – | – |
| CCCCC[C@@H](C[C@@H](O)C[C@H]1CC=CC(=O)O1)OC | – | – | – | – | – | 200 | 0.74 | – | 4.47 | – | 4.60 | – | inactive | – | – | – | – |
| CCCCC[C@@H](C[C@H](O)C[C@H]1CC=CC(=O)O1)OC | – | – | – | – | – | 200 | 0.89 | – | 4.27 | – | 4.32 | – | inactive | – | – | – | – |
| CCCCC[C@H](C[C@@H](O)C[C@@H]1CC=CC(=O)O1)OC | – | – | – | – | – | 200 | 1.67 | – | 4.26 | – | 4.04 | – | inactive | – | – | – | – |
| CC(=O)O[C@H]1C(=O)[C@@]2(C)[C@H]([C@H](OC(=O)c3ccccc3)[C@]3(O)C[C@H](OC(=O)[C@H](O)[C@@H](NC(=O)c4ccccc4)c4ccccc4)C(C)=C1C3(C)C)[C@]1(OC(C)=O)CO[C@@H]1C[C@@H]2O [PACLITAXEL] | – | – | – | – | – | – | 1157 | – | 9.09 | – | 6.02 | – | – | – | – | – | – |
| CCCCC[C@H](C[C@H](O)C[C@H]1CC=CC(=O)O1)OC | – | 4 | 10 | 3.39 | – | 100 | 1.3 | – | 4.36 | – | 4.24 | – | inactive | – | – | – | – |
| CCCCC[C@@H](CCC[C@H]1CC=CC(=O)O1)OC | – | – | – | 3.73 | – | 50 | 0.45 | Active | 4.69 | Active | 5.05 | Active | inactive | – | – | – | – |
